Measured values from paper PMC5510570 (The Journal of organic chemistry, 2017).
“Also recorded” adds a separate entry of the source.

Tests used:
Type in all cases: cell-based
human HEp2 cells [1] = test: Dark cytotoxicity; conditions: read-out: Dark toxicity IC50, in the dark, up to 200 μM, incubated overnight
Procedure, shortened: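 HEp2 cells kept in 50:50 DMEM:AMEM with 5% FBS and 1% penicillin/streptomycin, seeded at 7500 per well and grown 48 h. Dosed at 0, 6.25, 12.5, 25, 50, 100 and 200 μM final, diluted from DMSO stock, overnight at 37°C, 5% CO₂. Washed with PBS, then 20% CellTiter Blue medium for 4 h, read at 570/615 nm. Untreated set to 100%, 0.2% saponin to 0%.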

human HEp2 cells [2] = test: Phototoxicity; conditions: for IC50: read-out: Phototoxicity IC50, 1.5 J/cm^2 light dose, up to 100 μM
Procedure, shortened: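 HEp2 cells were grown in 50:50 DMEM:AMEM with 5% FBS and 1% penicillin/streptomycin, plated at 7500 cells/well and grown 48 h. Cells were loaded 24 h with test compound at 0–100 μM (from 32 mM DMSO stock), washed with PBS and given fresh medium. They were irradiated 20 min with a 600 W water-filtered halogen lamp (~1.5 J/cm²) and incubated 24 h. Viability was read with 20% CellTiter Blue (4 h, 570/615 nm), normalized to untreated (100%) and 0.2% saponin (0%).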

human HEp2 cells [3] = test: Time-dependent cellular uptake; conditions: for Cellular uptake at 24 h: 10 μM compound; for Cellular uptake (in words): 0-24 h
Procedure, shortened: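 HEp2 cells, cultured and plated as for cytotoxicity, were exposed to 10 μM test compound for 0, 1, 2, 4, 8 and 24 h. Cells were PBS-washed and lysed in 0.25% Triton X-100/PBS, and fluorescence was read at 485/590 nm against a compound standard curve (0.3125–10 μM). Cell number was measured by CyQuant against a 10⁴–10⁵ cell standard curve. Uptake was expressed as nM compound per cell.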

| Cellular uptake at 24 h (human HEp2 cells [3]) | Time at which uptake plateau was reached (human HEp2 cells [3]; 10 μM) | Compound | IC50 (human HEp2 cells [1]) | Phototoxicity (in words) (human HEp2 cells [2]; light irradiation 1.5 J/cm^2, up to 100 μM) | IC50 (human HEp2 cells [2]) | Cellular uptake (in words) (human HEp2 cells [3]; 10 μM) |
| --- | --- | --- | --- | --- | --- | --- |
| 0.058±0.028 nM/cell | – | 2,3,5,6,8-Pentaphenyl-BODIPY [BODIPY 4] | > 200 µM | slight phototoxicity | > 100 µM | very low uptake; also recorded: accumulated the least |
| 1.2±0.10 nM/cell | – | 3,5,8-Triphenyl-2,6-dichloro-BODIPY [BODIPY 2] | > 200 µM | – | > 100 µM | taken-up faster and more efficiently at all times investigated; also recorded: accumulated the most within cells after 24 hours |
| 0.14±0.01 nM/cell | – | 3,5,8-Triphenyl-2,6-dithienyl-BODIPY [BODIPY 3] | > 200 µM | – | > 100 µM | very low uptake |
| 0.14±0.01 nM/cell | – | 8-(4-Benzyloxycarbonylphenyl)-3,5-di(4-methoxyphenyl)-2,6-dichloro-BODIPY [BODIPY 6a] | > 200 µM | – | > 100 µM | – |
| 0.12±0.01 nM/cell | – | 8-(4-Cyanophenyl)-3,5-di(4-methoxyphenyl)-2,6-dithienyl-BODIPY [BODIPY 7] | > 200 µM | – | > 100 µM | – |
| 0.51±0.01 nM/cell | – | COc1ccc(C2=[N+]3C(=C(c4ccc(C#N)cc4)c4cc(Cl)c(-c5ccc(OC)cc5)n4[B-]3(F)F)C=C2Cl)cc1 [BODIPY 6b, 8-(4-Cyanophenyl)-3,5-di(4-methoxyphenyl)-2,6-dichloro-BODIPY] | > 200 µM | – | > 100 µM | higher cellular uptake; also recorded: highest cellular uptake |
| 0.79±0.13 nM/cell | 8 h | COc1ccc(C2=CC3=C(c4ccc(C#N)cc4)c4cc(-c5ccc(C#N)cc5)c(-c5ccc(OC)cc5)n4[B-](F)(F)[N+]3=C2c2ccc(OC)cc2)cc1 [BODIPY 8, 8-(4-Cyanophenyl)-3,5-di(4-methoxyphenyl)-2-(4-methoxyphenyl)-6-(4-cyanophenyl)-BODIPY] | > 200 µM | – | > 100 µM | higher cellular uptake; also recorded: highest cellular uptake |
